The record followed here is ChEMBL document CHEMBL1130185, “Search for DNA repair inhibitors: selective binding of nucleic bases-acridine conjugates to a DNA duplex containing an abasic site” (J Med Chem, 1997).

Data set [1] in a line: Deprotonation equilibrium constant for compound was determined. The class given is ADME. The method in brief: (§1)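 pKa values were determined by potentiometric titration of the acridine ligand at 5 × 10^-4 M across pH 2-12. The distribution of nonprotonated, mono-, bi- and higher protonated species was estimated graphically from the titration curves.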
Data set [2] in a line: Deprotonation equilibrium constant for compound was determined at pH<4. Type of data set: ADME. In short, it runs like this:
as §1

The term pKa denotes the negative logarithm of the acid dissociation constant. As to `COc1ccc2nc3cc(Cl)ccc3c(NCCCNCCCN)c2c1`, the pKa in data set [1] came out at 10.

As for `COc1ccc2nc3cc(Cl)ccc3c(NCCCNCCCNCCn3cnc4c(N)nc(N)nc43)c2c1`, the pKa in data set [1] came out at 9.8; in data set [2], 4.
